An excerpt weighted towards active compounds, which were near 3.8% of everything screened.
Yeast lifespan up = yeast lifespan extension; AID 775; actives 0.68% (n = 130,000); inhibition of the nicotinamide effect, % at 10 µM; S. cerevisiae growth with nicotinamide, OD615; deaD strain in restrictive glucose medium;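 active = inhibition above a set limit, placed 3 SD over the median of all compounds, cut at about 26% in these data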;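 also: 0% = nicotinamide-treated wells and 100% = cells grown without nicotinamide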
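Assay system: DeaD-strain S. cerevisiae. Medium: CSMM-D glucose medium, restrictive. Reagent: nicotinamide, 1.5 mM, co-present with compound. Compound: 10 µM single point, 0.25% DMSO. Schedule: culture preincubation 4 h, compound exposure 48 h, both 30 °C. Detection: absorbance at 615 nm.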
RAM inhibit = yeast RAM network inhibition | inhibition, % at 50 µM | S. cerevisiae dse1pr::URA3 reporter, 5-FOA growth OD615, 2 d; analog-sensitive cbk1-as2 kinase mutant strain | actives 1.8% (n = 190,000);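 active = inhibition above a set limit, 3 SD over mean compound inhibition, cut at about 8.4% in these data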;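 also: 0% = DMSO-only wells with no growth and 100% = 10 µM 1-NA-PP1 full growth; inhibition rescues growth on 5-FOA so higher OD means more RAM inhibition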
BB579 growth dn = reduces growth of yeast BB579 in restrictive medium | S. cerevisiae BB579 growth, OD615, 48 h | inhibition, % at 10 µM | actives 0.51% (n = 140,000) | AID 804;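 active = inhibition above a set limit, 3 SD over the mean compound inhibition, cut at about 44% in these data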
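System: DeaD yeast strain BB579; buffer or medium: CSMM-D dextrose restrictive medium; technique: OD at 615 nm; schedule: 4 h cell preincubation, 48 h compound exposure, 30 °C humidified; doses: single 10 µM dose; controls: amphotericin B 10 µg/mL, positive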
Measles CPE = protection of cells from measles virus; Measles virus-infected cells, CPE protection, absorbance; protection (pct of control), % at 4 µM; actives 1.5% (n = 140,000); AID 841; in the data active = protection mostly above about 24%, no sharp cut-off; inactive = mostly below about 26%
An asterisk follows results filed as active; . = no result shown.

SMILES	Yeast lifespan up	RAM inhibit	BB579 growth dn	Measles CPE
CCCN(CCC)C(=O)CSc1nc2ccccc2c(=O)n1CC1COc2ccccc2O1 (stereo not drawn)	-16	9.0*	-38	5
COc1ccc(-c2nc(N3CCCCCC3)sc2C(=O)c2ccccc2)cc1	1	7	-50	20
Cn1c(Sc2ccccc2Cl)c(C=O)c2ccccc21	-5	8	-17	8
CCc1cc(C(=O)OC)c(NC(=O)C2CC(=O)NN2Cc2ccccc2)s1 (stereo not drawn)	-15	1	-26	23*
c1ccc2c(-c3[nH]ncc3CNCCCn3ncc4ccccc43)cccc2c1	.	1	.	.
CSc1cccc(NC(=O)Cn2cccc2)c1	-15	3	-29	80*
O=C(Oc1c(CN2CCOCC2)cc(Cl)c2cccnc12)c1cccs1	.	-1	.	.
O=C(Oc1ccccc1)c1cccc2cccnc12	-15	0	-14	48*
Cc1noc(/C=C/c2ccc(-c3ccccc3Cl)o2)c1[N+](=O)[O-]	-5	8.9*	-37	23
Cc1cc(Nc2ccc(Cl)cc2)nc(NCc2ccccc2)n1	-10	8.4*	-28	2
CN(C)S(=O)(=O)c1cccc(NC(=O)COC(=O)c2cn(-c3ccccc3)nc2-c2ccccc2)c1	4	9.1*	-20	13
O=C(C1CCCN(S(=O)(=O)c2cccc3nonc23)C1)N1CCN(c2ccccc2)CC1 (stereo not drawn)	-10	-1	-11	16
CCOc1nc(-c2ccccc2)ccc1-c1noc(-c2cccs2)n1	0	11*	-2	4
Cc1ccc(Cn2ccc(NC(=O)c3nc4ncccn4n3)n2)cc1	-12	3	2	39*
CC(C)CC(=O)Nc1ccc(C(=O)Cn2nc(C(=O)O)c3ccccc3c2=O)cc1	-9	3	-38	31*
Nc1[nH]c(=O)ncc1F	2	0	74*	22
Cc1nn(Cc2cccc(C(=O)N3N=C(C(F)F)CC3(O)C(F)F)c2)c(C)c1[N+](=O)[O-] (stereo not drawn)	-2	1	-31	42*
CCc1ccc(NC(=O)N(Cc2ccco2)C(C)c2cccs2)cc1 (stereo not drawn)	-19	11*	-35	9
CCN(CC)S(=O)(=O)c1ccc(N=NC2=C(O)CCCC2=O)cc1	10	0	7	34*
COc1ccc(CNC(=O)c2c(O)c3cccc4c3n(c2=O)CCC4)cc1	34*	3	-3	4
O=C(COC(=O)CNS(=O)(=O)c1c(Cl)cccc1Cl)Nc1ccccc1Sc1ccccc1	7	8	-41	6
Cc1ccc(-c2noc(C3CCCN(C(=O)c4ccc(F)cc4F)C3)n2)cc1 (stereo not drawn)	-3	1	-34	13
Cc1cc(C)c2c(c1)-c1c(ssc1=S)C(C)(C)N2C(=O)CN1C(=O)c2ccccc2C1=O	-1	11*	-33	10
O=c1c2c3c(sc2ncn1/N=C/c1ccc([N+](=O)[O-])o1)CCCC3	65*	1	25	3
CC(C)c1[nH]nc2c1C(c1cccnc1)C(C#N)=C(N)O2 (stereo not drawn)	-6	0	-49	44*
SMILES	Yeast lifespan up	RAM inhibit	BB579 growth dn	Measles CPE
COc1ccc(N2C(=O)CC(N3CCN(C(=O)c4ccco4)CC3)C2=O)cc1 (stereo not drawn)	.	-1	.	.
O=C(c1cc(COc2c(F)cccc2F)on1)N1CCC(c2ccccc2Cl)C1 (stereo not drawn)	.	8.4*	.	.
COc1cc2c(cc1OC)C1(Nc3c-2c(C)nn3-c2ccccc2)C(=O)Nc2ccccc21 (stereo not drawn)	2	9.3*	-60	4
CC(C)NC(=O)/C=C/C(=O)O	.	2	.	.
CCCn1c(SCC(=O)N2c3ccccc3Sc3ccccc32)nc2ccccc21	-2	7	-39	33*
CC(=O)C(C)Oc1ccc(Cc2ncc(C(F)(F)F)cc2Cl)cc1 (stereo not drawn)	.	1	.	.
Cc1ccc(N(C(=O)CS(=O)CC(=O)Nc2ccc(F)cc2)C(C(=O)NC2CCCCC2)c2ccco2)cc1 (stereo not drawn)	94*	1	-23	16
Cc1cc(C)cc(-n2nnnc2SCC(=O)N2CCOCC2)c1	.	5	3	3
O=C(CSC1=NCCN1)C1COc2ccccc2O1 (stereo not drawn)	-11	2	-28	31*
Cc1ccc(/C=C/C(=O)c2ccc(C)cc2)cc1	.	2	-24	8
Fc1ccc(-c2nnn(Cc3nc4ccccc4s3)n2)cc1	2	0	-28	46*
O=c1cc(NC2CCCCC2)c2ccccc2o1	-2	1	-27	20*
Cc1ccc(-c2nnn(CC(=O)N(c3ccccc3)C(C(=O)NC(C)(C)C)c3cccs3)n2)o1 (stereo not drawn)	.	4	-52	12
O=C(c1cccc([N+](=O)[O-])c1)n1nc(-c2ccccc2)nc1NCc1ccccc1	-1	9.7*	-2	25
O=C(CCCCl)Oc1ccc2cc(-c3ccc4ccccc4n3)c(=O)oc2c1	1	8	-24	3
CC(C)=CC(=O)OCC(=O)Nc1ccc(SC(F)F)cc1	.	0	.	.
CC(=O)c1ccc2c(c1)C1C=CCC1C(c1ccc(S(=O)(=O)N3CCOCC3)cc1)N2 (stereo not drawn)	-3	4	-9	90*
O=c1[nH]c2ccc(Br)cc2c(-c2ccccc2)c1CN1CCOCC1	-8	1	19	23
Cc1cc([N+](=O)[O-])ccc1NC(=O)Cc1ccc(F)cc1	-5	1	-18	53*
CCOc1ccccc1C1C2C(=O)N(c3ccccc3)C(=O)C2ON1c1ccccc1 (stereo not drawn)	-12	-1	18	47*
O=C(CSc1nc2ccccc2c(=O)[nH]1)N1CCN(S(=O)(=O)c2ccccc2)CC1	-23	2	-32	8
CCn1ncc(Br)c1C(=O)Nc1cc(C(=O)OC)ccc1C(=O)OC	3	8.5*	-39	8
CC(C)CSC1=NSC2=NC(=O)/C(=C\c3coc4ccccc4c3=O)C(=N)N12	.	9.0*	.	.
O=C(OCC#CCSc1nc2ccccc2o1)c1ccco1	-11	1	8	7
N#Cc1c(NC(=O)COC(=O)c2ccc(S(=O)(=O)N3CCCC3)cc2)sc2c1CCCCC2	-1	8	-45	5
SMILES	Yeast lifespan up	RAM inhibit	BB579 growth dn	Measles CPE
O=C(/C=C/c1cccc([N+](=O)[O-])c1)NCCSc1ccccc1	-25	-1	-10	29
NC(N)=NC(N)=Nc1ccc2ccccc2c1	.	1	.	.
CN(C)c1ccc(/C=N/NC(=O)COc2ccccc2)cc1	.	2	.	.
Cc1ccc(O)c(C(=O)c2cc(C(=O)NCCc3ccccc3)c(=O)n(CCc3ccccc3)c2)c1	3	8.9*	-19	17
O=C(CN1CC(=O)Nc2ccccc21)NCCc1ccc(Cl)cc1Cl	.	4	.	.
O=S(=O)(NC1CC1)c1ccc(S(=O)(=O)N2CCc3ccccc32)cc1	8	3	-18	44*
COc1ccc(N(C(=O)CCl)C(C(=O)NCCc2ccccc2)c2cccs2)cc1Cl (stereo not drawn)	-7	1	-41	1
CNC(=S)N1CCN(c2nc3ccccc3s2)CC1	.	2	.	.

Compound activity from PubChem.
